Compounds with a hit are over-represented: about 4.8% of the library has one in this group of screens.
GPR7 antag – blocks human GPR7 receptor signaling. inhibition, % at 4.4 µM. AID 1861. P48145. hit rate 1.1% among 290,000. GPR7-expressing cells, fluorescence antagonist assay; in the data active = inhibition above about 16%, passing the limit was not always enough;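 note: cells stimulated with the agonist NPW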
Target sequence (P48145 whole entry, looked up): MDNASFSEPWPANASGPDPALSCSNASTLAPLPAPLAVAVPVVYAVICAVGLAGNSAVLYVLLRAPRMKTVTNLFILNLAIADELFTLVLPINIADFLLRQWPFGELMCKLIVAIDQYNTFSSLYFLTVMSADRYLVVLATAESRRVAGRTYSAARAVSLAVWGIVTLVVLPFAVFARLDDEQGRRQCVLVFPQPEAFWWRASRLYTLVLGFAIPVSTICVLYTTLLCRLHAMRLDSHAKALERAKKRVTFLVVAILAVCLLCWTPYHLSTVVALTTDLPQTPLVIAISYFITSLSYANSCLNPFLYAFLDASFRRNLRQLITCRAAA
697 NFkB inh – inhibitors of the PMA/ionomycin-induced NF-kB reporter in 697 B cells; inhibition, % at 4 µM; 697 B-cell NF-kB luciferase reporter, 16 h; AID 435022; hit rate 0.33% among 330,000; in the data active = inhibition above about 35%
T cruzi repl – T. cruzi replication inhibition. hit rate 1.4% among 300,000. T. cruzi beta-gal in NIH3T3, luminescence, 90 h. inhibition, % (test concentration not listed);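 active = mean inhibition across valid replicates above about 55%, limit read from the data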;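 note: signal also drops with host cell toxicity which is not excluded here; higher percent means less beta-gal luminescence so fewer parasites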
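Read-out: Parasite load inhibition, % | Test system: Mouse NIH/3T3 fibroblasts infected with β-gal-expressing T. cruzi Tulahuen C4 | Amount: 5,000 cells/well | Medium: DMEM, 2% fetal bovine serum | Signal: GalScreen β-gal luminescence, detergent lysis, 60 min | Timing: 3 h attach, ≥90 h co-culture | Also added: Tulahuen C4 trypomastigotes, 5000/well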
HSF1 inhib – HSF1 inhibition; NIH3T3-HGL HSE-luciferase, MG132-induced, luminescence 8 h; stronger effect = lower value; hit rate 0.77% among 300,000; AID 2098; activity change, negative = inhibition, % at 7.5 µM (by protocol);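 active = more than half of replicate wells show activity change below -50%, luminescence cut by over half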;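 note: luciferase reports HSF-1 transcriptional activity via heat shock element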
Jurkat NFkB inh – inhibitors of the PMA/ionomycin-induced NF-kB reporter in Jurkat cells; PMA/ionomycin-induced NF-kB luciferase reporter, luminescence; inhibition, % at 4 µM; hit rate 0.53% among 330,000; in the data active = inhibition above about 50%
HSF1 activator – increases HSF-1 driven luciferase reporter signal | NIH3T3-HGL HSF-1 luciferase reporter, MG132, 8 h; 100% = twice DMSO control signal | hit rate 1.7% among 300,000 | AID 504408 | activation, % at 9 µM;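 active = mean replicate activation of at least 50% with a set share of replicates each reaching 50%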
Hits are given with their value; 0 = inactive; - = no result shown; ! = not confirmed by another sample.

SMILES	GPR7 antag	697 NFkB inh	T cruzi repl	HSF1 inhib	Jurkat NFkB inh	HSF1 activator
CCCC(=O)O/N=C(\c1ccccc1)c1ccncc1	0	0	0	0	0	57
COc1cc2c(cc1OC)C(Nn1cnnc1)=NC1(CCCC1)C2	0	0	0	0	0	0
COc1ccccc1C(=O)Nc1cccc(N(C)S(C)(=O)=O)c1	0	0	0	0	0	50
CCCN(Cc1ccccc1)C(=S)NC(=O)c1ccccc1[N+](=O)[O-]	0	0	0	-60	0	0
COc1cccc(CNC(=O)CN2CCC(c3nc4ccc(C)cc4[nH]3)CC2)c1	0	0	55	0	0	0
CC(=O)c1c(C)[nH]c(C(=O)COc2cc(C)ccc2C(C)C)c1C	24.8	0	0	0	0	0
COc1ccc(/C=C2\SC(=S)N(NC(=O)c3ccncc3)C2=O)cc1OC	0	0	0	0	0	0
Fc1cccc(Nc2ncnc3c2cnn3-c2ccccc2)c1	-	0	0	0	0	53
COc1ccc(/C=C2\SC(=N)N(c3nccs3)C2=O)cc1OC	0	0	57.8	0	0	0
COCCCC/C(=N\OCCN)c1ccc(C(F)(F)F)cc1	0	0	0	-81!	0	0
Cc1ccc2oc(C(=O)NCC3CCOCC3)c(C)c2c1	0	0	0	0	0	0
Cc1ccc2nc(-c3ccccn3)c(NC3CCCC3)n2c1	0	0	68	0	0	0
COc1ccc(C(CC(=O)O)NC(=O)Cc2ccccc2)cc1OC (stereo not drawn)	0	0	0	0	0	0
COc1ccc(-c2cn(/N=C/c3ccc(Cl)cc3Cl)c(N)n2)cc1	0	0	0	0	0	0
O=c1c2ccccc2nnn1COc1ccc(F)cc1Cl	0	0	0	0	0	84
OC(c1cccc(Cl)c1)c1nccc2ccccc12 (stereo not drawn)	0	0	0	0	0	0
CC(=O)c1ccc(N2CCC(c3cc(-c4ccc(Cl)cc4Cl)n[nH]3)CC2)c([N+](=O)[O-])c1	0	0	62	0	0	0
CCCCCC[n+]1c(-c2ccccc2)csc1Nc1ccccc1	0	0	0	0	0	63.3
Cn1c(C(=O)N2CCC(C(=O)N3CCN(Cc4ccc5c(c4)OCO5)CC3)CC2)cc2sccc21	0	0	0	0	0	0
COc1ccc(-c2cc(C(=O)NCc3cccnc3)no2)cc1	18	0	0	0	0	0
CC1CCN(CCOc2ccccc2-c2ccccc2)CC1	0	0	0	0	0	0
CCCCCC(=O)Nc1cccc(C2=NOC3(C2)C[C@@H](C(N)=O)N(C(=O)CC(c2ccccc2)c2ccccc2)C3)c1 (stereo partly drawn)	-	0	76.2	0	0	0
COCCn1c(C)cc(C(=O)COC(=O)c2cccc(O)c2)c1C	0	0	0	-79	0	0
CCOC(=O)c1c(-c2ccccc2)csc1NC(=O)c1nn(CC)cc1Br	0	0	63	-	0	-
CCN(c1ccc(C(=O)CSc2nnc(C3CC3)n2C2CC2)cc1)S(C)(=O)=O	-	0	-	-	0	-
SMILES	GPR7 antag	697 NFkB inh	T cruzi repl	HSF1 inhib	Jurkat NFkB inh	HSF1 activator
CC1(c2ccccc2)CC2CC(c3ccccc3)N1O2 (stereo not drawn)	0	0	0	0	0	124
COc1ccc(C2Nc3ccccc3C(=O)N2Cc2ccco2)cc1COc1ccc(NC(C)=O)cc1 (stereo not drawn)	0	0	0	0	0	58
COC(=O)Nc1nnc(COc2ccccc2)s1	0	0	0	0	0	0
O=C(CC(=O)c1ccccc1O)c1ccc(F)cc1	0	0	0	0	0	75
Cn1c(CNC(=O)c2ccc(F)cc2)cc2ccccc21	0	0	0	0	0	0
CCCCCC(=O)N/N=C/c1ccc([N+](=O)[O-])o1	0	0	76	0	0	0
Cc1cc(/C=C2/C(=O)N(C)C(=S)N2C)ccc1N1CCCC1	0	0	0	0	0	74.4
C=C(C)C1CC=C(C)/C(=N/NC(=O)c2ccccc2[N+](=O)[O-])C1 (stereo not drawn)	0	0	0	0	0	0
CCOc1ccc(C2=Nn3c(nnc3-c3ccccc3OC)SC2)cc1	0	-	0	0	-	0
O=S(=O)(c1ccccc1)N1CCC(O)(CSc2ccc(F)cc2)CC1	18	0	0	0	0	0
O=C(c1ccc(CS(=O)c2cccc(Cl)c2)o1)N1CCN(C2CCCCC2)CC1 (stereo not drawn)	0	0	0	0	0	0

Source: PubChem BioAssay (several laboratories)
